Laboratory results taken from ChEMBL document CHEMBL1811814, “Synthesis and evaluation of indole, pyrazole, chromone and pyrimidine based conjugates for tumor growth inhibitory activities--development of highly efficacious cytotoxic agents” (Eur J Med Chem, 2010).

Experiments:
Type in all cases: functional
Set-up in all cases: scale not given: the % may be the effect or the level left
CCRF-CEM = assay: Growth inhibition of human CCRF-CEM cells assessed tumor cell growth at 10^-5 M
How it was run: (§1)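 NCI 60-human-tumor-cell-line panel screen. Each compound was tested at a single concentration of 10^-5 M, and percent growth of tumor cells was recorded for each cell line. Growth inhibition was expressed from these percent-growth values.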

HL-60(TB) = assay: Growth inhibition of human HL-60(TB) cells assessed tumor cell growth at 10^-5 M
How it was run: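 HL-60(TB), part of the 60-line panel, tested at a single concentration of 10^-5 M. The read-out is percent tumor cell growth relative to untreated growth.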

K562 = assay: Growth inhibition of human K562 cells assessed tumor cell growth at 10^-5 M; how it was run: as §1
MOLT-4 = assay: Growth inhibition of human MOLT4 cells assessed tumor cell growth at 10^-5 M; how it was run: as §1
[1] = Growth inhibition of human […] cells assessed tumor cell growth at 10^-5 M; how it was run: as §1
SR = assay: Growth inhibition of human SR cells assessed tumor cell growth at 10^-5 M
How it was run: (§2)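 Single-dose screen at 10^-5 M across the 60 human tumor cell line panel, run to NCI standards. The value is the percent growth of each cell line in the presence of compound. Compounds active at this dose moved on to five-concentration testing (10^-4 to 10^-8 M).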

A549 = assay: Growth inhibition of human A549 cells assessed tumor cell growth at 10^-5 M; how it was run: as §1
EKVX = assay: Growth inhibition of human EKVX cells assessed tumor cell growth at 10^-5 M; how it was run: as §1
HOP-62 = assay: Growth inhibition of human HOP62 cells assessed tumor cell growth at 10^-5 M; how it was run: as §1
HOP-92 = assay: Growth inhibition of human HOP92 cells assessed tumor cell growth at 10^-5 M; how it was run: as §1
NCI-H226 = assay: Growth inhibition of human NCI-H226 cells assessed tumor cell growth at 10^-5 M; how it was run: as §1
NCI-H23 = assay: Growth inhibition of human NCI-H23 cells assessed tumor cell growth at 10^-5 M; how it was run: as §1
NCI-H322M = assay: Growth inhibition of human NCI-H322M cells assessed tumor cell growth at 10^-5 M; how it was run: as §1
NCI-H460 = assay: Growth inhibition of human NCI-H460 cells assessed tumor cell growth at 10^-5 M; how it was run: as §1
NCI-H522 = assay: Growth inhibition of human NCI-H522 cells assessed tumor cell growth at 10^-5 M; how it was run: as §1
COLO 205 = assay: Growth inhibition of human COLO205 cells assessed tumor cell growth at 10^-5 M; how it was run: as §1
HCC 2998 = assay: Growth inhibition of human HCC2998 cells assessed tumor cell growth at 10^-5 M; how it was run: as §1
HCT-116 = assay: Growth inhibition of human HCT116 cells assessed tumor cell growth at 10^-5 M; how it was run: as §1
HCT-15 = assay: Growth inhibition of human HCT15 cells assessed tumor cell growth at 10^-5 M; how it was run: as §1
HT-29 = assay: Growth inhibition of human HT-29 cells assessed tumor cell growth at 10^-5 M; how it was run: as §1
KM12 = assay: Growth inhibition of human KM12 cells assessed tumor cell growth at 10^-5 M; how it was run: as §1
SW-620 = assay: Growth inhibition of human SW620 cells assessed tumor cell growth at 10^-5 M; how it was run: as §2
SF-268 = assay: Growth inhibition of human SF268 cells assessed tumor cell growth at 10^-5 M; how it was run: as §1
SF-295 = assay: Growth inhibition of human SF295 cells assessed tumor cell growth at 10^-5 M; how it was run: as §1
SF-539 = assay: Growth inhibition of human SF539 cells assessed tumor cell growth at 10^-5 M; how it was run: as §1
SNB-19 = assay: Growth inhibition of human SNB19 cells assessed tumor cell growth at 10^-5 M; how it was run: as §2
SNB-75 = assay: Growth inhibition of human SNB75 cells assessed tumor cell growth at 10^-5 M; how it was run: as §2
U-251 = assay: Growth inhibition of human U251 cells assessed tumor cell growth at 10^-5 M; how it was run: as §2
LOX IMVI = assay: Growth inhibition of human LOXIMVI cells assessed tumor cell growth at 10^-5 M; how it was run: as §1
Malme-3M = assay: Growth inhibition of human MALME-3M cells assessed tumor cell growth at 10^-5 M; how it was run: as §1
M14 = assay: Growth inhibition of human M14 cells assessed tumor cell growth at 10^-5 M; how it was run: as §1
MDA-MB-435 = assay: Growth inhibition of human MDA-MB-435 cells assessed tumor cell growth at 10^-5 M; how it was run: as §1
SK-MEL-2 = assay: Growth inhibition of human SK-MEL-2 cells assessed tumor cell growth at 10^-5 M; how it was run: as §1
SK-MEL-28 = assay: Growth inhibition of human SK-MEL-28 cells assessed tumor cell growth at 10^-5 M; how it was run: as §1
SK-MEL-5 = assay: Growth inhibition of human SK-MEL-5 cells assessed tumor cell growth at 10^-5 M; how it was run: as §1
UACC-257 = assay: Growth inhibition of human UACC257 cells assessed tumor cell growth at 10^-5 M; how it was run: as §2
UACC-62 = assay: Growth inhibition of human UACC62 cells assessed tumor cell growth at 10^-5 M; how it was run: as §2
IGROV-1 = assay: Growth inhibition of human IGROV1 cells assessed tumor cell growth at 10^-5 M; how it was run: as §1
OVCAR-3 = assay: Growth inhibition of human OVCAR3 cells assessed tumor cell growth at 10^-5 M; how it was run: as §1
OVCAR-4 = assay: Growth inhibition of human OVCAR4 cells assessed tumor cell growth at 10^-5 M; how it was run: as §1
OVCAR-5 = assay: Growth inhibition of human OVCAR5 cells assessed tumor cell growth at 10^-5 M; how it was run: as §1
OVCAR-8 = assay: Growth inhibition of human OVCAR8 cells assessed tumor cell growth at 10^-5 M; how it was run: as §1
NCI/ADR-RES = assay: Growth inhibition of human NCI/ADR-RES cells assessed tumor cell growth at 10^-5 M; how it was run: as §1
SK-OV-3 = assay: Growth inhibition of human SKOV3 cells assessed tumor cell growth at 10^-5 M; how it was run: as §1
786-0 = assay: Growth inhibition of human 786-0 cells assessed tumor cell growth at 10^-5 M; how it was run: as §1
A498 = assay: Growth inhibition of human A498 cells assessed tumor cell growth at 10^-5 M; how it was run: as §1
ACHN = assay: Growth inhibition of human ACHN cells assessed tumor cell growth at 10^-5 M; how it was run: as §1
CAKI-1 = assay: Growth inhibition of human Caki1 cells assessed tumor cell growth at 10^-5 M; how it was run: as §1
RXF 393 = assay: Growth inhibition of human RXF393 cells assessed tumor cell growth at 10^-5 M; how it was run: as §1
SN12C = assay: Growth inhibition of human SN12C cells assessed tumor cell growth at 10^-5 M; how it was run: as §1
TK-10 = assay: Growth inhibition of human TK10 cells assessed tumor cell growth at 10^-5 M; how it was run: as §2
UO-31 = assay: Growth inhibition of human UO31 cells assessed tumor cell growth at 10^-5 M; how it was run: as §2
PC-3 = assay: Growth inhibition of human PC3 cells assessed tumor cell growth at 10^-5 M; how it was run: as §1
DU-145 = assay: Growth inhibition of human DU145 cells assessed tumor cell growth at 10^-5 M; how it was run: as §1
MCF7 = assay: Growth inhibition of human MCF7 cells assessed tumor cell growth at 10^-5 M; how it was run: as §1
MDA-MB-231 = assay: Growth inhibition of human MDA-MB-231 cells assessed tumor cell growth at 10^-5 M; how it was run: as §1
[2] = Growth inhibition of human Hs 578T cells assessed tumor cell growth at 10^-5 M; how it was run: as §1
BT-549 = assay: Growth inhibition of human BT549 cells assessed tumor cell growth at 10^-5 M; how it was run: as §1
T47D = assay: Growth inhibition of human T47D cells assessed tumor cell growth at 10^-5 M; how it was run: as §2
MDA-MB-468 = assay: Growth inhibition of human MDA-MB-468 cells assessed tumor cell growth at 10^-5 M; how it was run: as §1

Cc1ccc(S(=O)(=O)n2cc(/C=C3\C(=O)N(c4c(Cl)cccc4Cl)c4ccccc43)c3ccccc32)cc1
Activity (CCRF-CEM): 95.6%
Activity (HL-60(TB)): 79.6%
Activity (K562): 86.5%
Activity (MOLT-4): 89.6%
Activity [1]: 77.8%
Activity (SR): 87.4%
Activity (A549): 103.8%
Activity (EKVX): 89.5%
Activity (HOP-62): 83.2%
Activity (HOP-92): 33.5%
Activity (NCI-H226): 95.2%
Activity (NCI-H23): 76.6%
Activity (NCI-H322M): 99.4%
Activity (NCI-H460): 102.8%
Activity (NCI-H522): 91.5%
Activity (COLO 205): 100.1%
Activity (HCC 2998): 86.7%
Activity (HCT-116): 87%
Activity (HCT-15): 104.5%
Activity (HT-29): 89.3%
Activity (KM12): 97.6%
Activity (SW-620): 89.9%
Activity (SF-268): 86.4%
Activity (SF-295): 100.8%
Activity (SF-539): 102.9%
Activity (SNB-19): 105.9%
Activity (SNB-75): 74.3%
Activity (U-251): 98.2%
Activity (LOX IMVI): 89.7%
Activity (Malme-3M): 75.8%
Activity (M14): 76%
Activity (MDA-MB-435): 99.2%
Activity (SK-MEL-2): 94.5%
Activity (SK-MEL-28): 95.8%
Activity (SK-MEL-5): 101%
Activity (UACC-257): 106.8%
Activity (UACC-62): 78.2%
Activity (IGROV-1): 83.8%
Activity (OVCAR-3): 94.9%
Activity (OVCAR-4): 73.8%
Activity (OVCAR-5): 84.2%
Activity (OVCAR-8): 96.7%
Activity (NCI/ADR-RES): 88.2%
Activity (SK-OV-3): 98.7%
Activity (786-0): 92.1%
Activity (A498): 44%
Activity (ACHN): 89.8%
Activity (CAKI-1): 79.5%
Activity (RXF 393): 121.2%
Activity (SN12C): 87.4%
Activity (TK-10): 102.3%
Activity (UO-31): 63.9%
Activity (PC-3): 64.5%
Activity (DU-145): 102.5%
Activity (MCF7): 84.6%
Activity (MDA-MB-231): 89.3%
Activity [2]: 73.4%
Activity (BT-549): 94.2%
Activity (T47D): 88.7%
Activity (MDA-MB-468): 84%

CC1=NN(c2cccc(Cl)c2)C(=O)/C1=C\c1ccccn1
Activity (CCRF-CEM): 32.58%
Activity (HL-60(TB)): 113.01%
Activity (K562): 102.25%
Activity (MOLT-4): 111.67%
Activity [1]: 96.65%
Activity (SR): 112.11%
Activity (A549): 116.18%
Activity (EKVX): 117.01%
Activity (HOP-62): 107.34%
Activity (HOP-92): 100.37%
Activity (NCI-H226): 112.86%
Activity (NCI-H23): 111.77%
Activity (NCI-H322M): 123.35%
Activity (NCI-H460): 117.15%
Activity (NCI-H522): 104.42%
Activity (COLO 205): 112.21%
Activity (HCC 2998): 120.72%
Activity (HCT-116): 88.7%
Activity (HCT-15): 114.26%
Activity (HT-29): 114.19%
Activity (KM12): 111.47%
Activity (SW-620): 116.97%
Activity (SF-268): 100.43%
Activity (SF-295): 118.39%
Activity (SF-539): 115.91%
Activity (SNB-19): 111.92%
Activity (SNB-75): 103.79%
Activity (U-251): 115.89%
Activity (LOX IMVI): 116.29%
Activity (Malme-3M): 121.3%
Activity (M14): 80.87%
Activity (MDA-MB-435): 117.42%
Activity (SK-MEL-2): 112.74%
Activity (SK-MEL-28): 128.95%
Activity (SK-MEL-5): 103.51%
Activity (UACC-257): 115.54%
Activity (UACC-62): 101.53%
Activity (IGROV-1): 103.16%
Activity (OVCAR-3): 117.75%
Activity (OVCAR-4): 128.45%
Activity (OVCAR-5): 116.2%
Activity (OVCAR-8): 105.14%
Activity (NCI/ADR-RES): 116.87%
Activity (SK-OV-3): 113.71%
Activity (786-0): 113.47%
Activity (A498): 111.6%
Activity (ACHN): 103.1%
Activity (CAKI-1): 98.46%
Activity (RXF 393): 114.31%
Activity (SN12C): 91.77%
Activity (TK-10): 118.17%
Activity (UO-31): 81.52%
Activity (PC-3): 113.15%
Activity (DU-145): 120.58%
Activity (MCF7): 102.77%
Activity (MDA-MB-231): 106.88%
Activity [2]: 111.76%
Activity (BT-549): 111.06%
Activity (T47D): 100.29%
Activity (MDA-MB-468): 116.6%
